These results are taken from ChEMBL document CHEMBL4033716, “The impact of the halogen bonding on D2 and 5-HT1A/5-HT7 receptor activity of azinesulfonamides of 4-[(2-ethyl)piperidinyl-1-yl]phenylpiperazines with antipsychotic and antidepressant properties” (Bioorg Med Chem, 2017).

For test [1], the target named is T1, 5-hydroxytryptamine receptor 1A (Homo sapiens, UniProt P08908).
T1 sequence (P08908 whole entry): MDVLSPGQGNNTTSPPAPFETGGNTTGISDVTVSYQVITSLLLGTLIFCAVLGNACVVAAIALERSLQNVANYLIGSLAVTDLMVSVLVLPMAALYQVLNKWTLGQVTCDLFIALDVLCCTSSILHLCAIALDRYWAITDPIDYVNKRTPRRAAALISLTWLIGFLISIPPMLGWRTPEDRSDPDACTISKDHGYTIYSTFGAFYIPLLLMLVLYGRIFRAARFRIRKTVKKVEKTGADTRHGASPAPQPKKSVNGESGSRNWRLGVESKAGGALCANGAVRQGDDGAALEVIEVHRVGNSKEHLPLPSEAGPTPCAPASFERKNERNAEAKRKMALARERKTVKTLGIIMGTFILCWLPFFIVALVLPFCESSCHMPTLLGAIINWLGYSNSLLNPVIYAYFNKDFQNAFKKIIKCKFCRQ
The experiment in a line: Displacement of [3H]-8-OH-DPAT from human 5-HT1A receptor expressed in HEK293 cell membranes after 1 hr by microbeta liquid scintillation counting analysis. In a few lines:
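HEK293 membranes with stably expressed human 5-HT1A, washed by two 35 000 g spins. Buffer 50 mM Tris-HCl, 0.1 mM EDTA, 4 mM MgCl₂, 10 μM pargyline, 0.1% ascorbate. Incubated 1 h at room temperature, then rapid filtration. 10 µM 5-HT defined nonspecific binding. Tested in triplicate over 10⁻¹¹–10⁻⁴ M (7–8 concentrations). Ki via Cheng-Prusoff, mean of ≥3 experiments.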
On the technique in general: Displacement assays read how much labelled ligand stays bound in the presence of the test substance.

The next test concerns the target D(2) dopamine receptor (Homo sapiens, UniProt P14416). The experiment in a line: Displacement of [3H]-Raclopride from human dopamine D2L receptor expressed in HEK293 cell membranes after 1 hr by microbeta liquid scintillation counting analysis. Put shortly:
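HEK293 membranes expressing human D2L. Incubated 1 h at 37°C, rapid filtration. 1 µM (+)butaclamol defined nonspecific binding. Triplicates at 7–8 concentrations, 10⁻¹¹–10⁻⁴ M. Ki via Cheng-Prusoff, ≥3 experiments.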

Test [2] deals with 5-hydroxytryptamine receptor 7 (Homo sapiens, UniProt P34969). Briefly: Displacement of [3H]-5-CT from human 5-HT7 receptor expressed in HEK293 cell membranes after 1 hr by microbeta liquid scintillation counting analysis. Put shortly:
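Membranes from HEK293 pellets stably expressing human 5-HT7b, homogenized and centrifuged twice at 35 000 g (4°C) with 15 min 37°C incubation between. Buffer 50 mM Tris-HCl, 4 mM MgCl₂, 10 μM pargyline, 0.1% ascorbate. Incubated 1 h at 37°C, then filtered. Nonspecific binding defined with 10 µM 5-HT. Triplicates at 7–8 concentrations (10⁻¹¹–10⁻⁴ M). Ki by Cheng-Prusoff, ≥3 experiments.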

The target of test [3] is 5-hydroxytryptamine receptor 6 (Homo sapiens, UniProt P50406). The experiment in a line: Displacement of [3H]-LSD from human 5-HT6 receptor expressed in HEK293 cell membranes after 1 hr by microbeta liquid scintillation counting analysis. In a few lines:
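Human 5-HT6 stably expressed in HEK293; cell membranes washed by two 35 000 g spins. Buffer 50 mM Tris-HCl, 0.5 mM EDTA, 4 mM MgCl₂. Incubated 1 h at 37°C, filtered. Nonspecific binding with 10 µM methiothepine. 7–8 concentrations (10⁻¹¹–10⁻⁴ M) in triplicate. Ki by Cheng-Prusoff, ≥3 experiments.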

Test [4] addresses 5-hydroxytryptamine receptor 2A (Homo sapiens, UniProt P28223). Briefly: Displacement of [3H]-Ketanserin from human 5-HT2A receptor expressed in HEK293 cell membranes after 1 hr by microbeta liquid scintillation counting analysis. Put shortly: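 Competition binding on membranes from HEK293 cells stably expressing human 5-HT2A, prepared by homogenization and two 35 000 g centrifugations. Incubated 1 h at 37°C, then filtered and counted. Triplicate points at 7–8 concentrations, 10⁻¹¹–10⁻⁴ M. Ki from Cheng-Prusoff, ≥3 separate experiments.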

Sequence of 5-hydroxytryptamine receptor 2A (P28223 whole entry): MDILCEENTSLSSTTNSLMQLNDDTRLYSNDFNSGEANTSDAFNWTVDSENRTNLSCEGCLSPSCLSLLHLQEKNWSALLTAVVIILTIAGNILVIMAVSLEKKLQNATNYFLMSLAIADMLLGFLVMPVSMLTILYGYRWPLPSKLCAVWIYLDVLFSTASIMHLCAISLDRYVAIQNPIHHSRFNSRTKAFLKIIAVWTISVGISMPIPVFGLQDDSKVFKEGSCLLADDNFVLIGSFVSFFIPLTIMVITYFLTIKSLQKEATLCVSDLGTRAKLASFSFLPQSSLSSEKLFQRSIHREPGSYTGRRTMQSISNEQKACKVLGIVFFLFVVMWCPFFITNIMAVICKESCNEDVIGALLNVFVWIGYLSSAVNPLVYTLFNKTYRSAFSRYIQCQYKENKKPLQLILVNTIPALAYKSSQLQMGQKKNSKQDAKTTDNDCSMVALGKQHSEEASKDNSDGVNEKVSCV
Sequence of 5-hydroxytryptamine receptor 7 (P34969 whole entry): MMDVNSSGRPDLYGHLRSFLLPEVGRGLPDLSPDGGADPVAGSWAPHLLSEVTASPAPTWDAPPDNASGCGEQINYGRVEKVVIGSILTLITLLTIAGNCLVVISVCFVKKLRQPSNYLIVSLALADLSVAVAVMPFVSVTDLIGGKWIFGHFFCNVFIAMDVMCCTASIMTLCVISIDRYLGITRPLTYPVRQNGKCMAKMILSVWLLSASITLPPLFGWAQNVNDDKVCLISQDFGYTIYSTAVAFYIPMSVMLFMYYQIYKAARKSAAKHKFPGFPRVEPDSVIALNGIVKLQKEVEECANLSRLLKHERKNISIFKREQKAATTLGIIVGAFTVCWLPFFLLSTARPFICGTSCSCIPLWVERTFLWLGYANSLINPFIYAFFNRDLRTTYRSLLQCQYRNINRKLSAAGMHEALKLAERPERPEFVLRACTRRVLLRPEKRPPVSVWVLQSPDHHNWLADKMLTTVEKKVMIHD
Sequence of D(2) dopamine receptor (P14416 whole entry): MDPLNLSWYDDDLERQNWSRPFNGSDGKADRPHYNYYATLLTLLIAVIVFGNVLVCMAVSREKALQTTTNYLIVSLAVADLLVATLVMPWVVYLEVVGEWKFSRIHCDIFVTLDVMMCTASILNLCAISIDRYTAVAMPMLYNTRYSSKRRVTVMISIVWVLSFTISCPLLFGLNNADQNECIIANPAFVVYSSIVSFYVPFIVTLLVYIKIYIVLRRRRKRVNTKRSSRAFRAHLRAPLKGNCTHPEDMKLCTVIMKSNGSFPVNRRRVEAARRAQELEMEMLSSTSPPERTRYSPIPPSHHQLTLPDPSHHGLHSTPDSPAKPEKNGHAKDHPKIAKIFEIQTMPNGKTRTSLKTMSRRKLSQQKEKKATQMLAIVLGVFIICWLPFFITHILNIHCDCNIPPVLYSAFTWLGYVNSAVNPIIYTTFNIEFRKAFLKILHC
Sequence of 5-hydroxytryptamine receptor 6 (P50406 whole entry): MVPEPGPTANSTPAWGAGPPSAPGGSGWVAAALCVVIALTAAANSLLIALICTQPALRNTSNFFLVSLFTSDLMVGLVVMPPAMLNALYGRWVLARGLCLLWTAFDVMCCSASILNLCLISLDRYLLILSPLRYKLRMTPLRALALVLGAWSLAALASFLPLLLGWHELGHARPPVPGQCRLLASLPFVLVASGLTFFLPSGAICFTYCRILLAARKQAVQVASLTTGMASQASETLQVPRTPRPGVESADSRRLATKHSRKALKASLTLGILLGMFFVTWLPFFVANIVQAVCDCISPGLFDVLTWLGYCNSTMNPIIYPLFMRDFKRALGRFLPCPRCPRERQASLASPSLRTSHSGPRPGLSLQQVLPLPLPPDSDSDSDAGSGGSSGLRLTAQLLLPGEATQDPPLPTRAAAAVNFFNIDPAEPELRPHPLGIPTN

Broadly, the Ki is the equilibrium dissociation constant of an inhibitor or competing ligand from its target. Higher therefore signals a looser hold on the target. Regarding `O=S(=O)(c1cncc2ccccc12)N1CCC(CCN2CCN(c3cccc(C(F)(F)F)c3)CC2)CC1`, the inhibition constant (Ki) in test [1] was 30 nM; at D(2) dopamine receptor, 148 nM; in test [2], 52 nM; in test [3], 1020 nM; in test [4], 161 nM.
In the case of `O=S(=O)(c1cncc2ccccc12)N1CCC(CCN2CCN(c3ccccc3)CC2)CC1`, the Ki came out at 543 nM in test [1]; 1220 nM at D(2) dopamine receptor; 174 nM in test [2]; 2410 nM in test [3]; 410 nM in test [4].
The matching figures for `O=S(=O)(c1cccc2ncccc12)N1CCC(CCN2CCN(c3ccc(Cl)cc3)CC2)CC1`: 740 nM, 141 nM, 37 nM, 1020 nM and 152 nM.
With `O=S(=O)(c1cccc2ncccc12)N1CCC(CCN2CCN(c3ccc(F)cc3)CC2)CC1`, the Ki in test [1] was determined as 759 nM; at D(2) dopamine receptor, 223 nM; in test [2], 29 nM; in test [3] it was 1460 nM; in test [4], 139 nM.
Taken in the same sequence, the figures for `O=S(=O)(c1cccc2ncccc12)N1CCC(CCN2CCN(c3cccc(Cl)c3)CC2)CC1` were 54 nM, 76 nM, 37 nM, 445 nM and 197 nM.
On to `O=S(=O)(c1cccc2ncccc12)N1CCC(CCN2CCN(c3cccc(F)c3)CC2)CC1`, for which the Ki in test [1] was found to be 609 nM; at D(2) dopamine receptor, 1820 nM; in test [2], 165 nM; in test [3], 8280 nM; in test [4], 665 nM.
`O=S(=O)(c1cncc2ccccc12)N1CCC(CCN2CCN(c3cccc(F)c3)CC2)CC1`: the Ki in test [1] amounted to 370 nM; on D(2) dopamine receptor, 1010 nM; in test [2], 142 nM; in test [3], 3800 nM; in test [4] it was 691 nM.
On to `O=S(=O)(c1cncc2ccccc12)N1CCC(CCN2CCN(c3ccc(Cl)c(Cl)c3)CC2)CC1`, for which the Ki in test [1] is 324 nM; on D(2) dopamine receptor it was 145 nM; in test [2], 36 nM; in test [3], 1040 nM; in test [4] it was 179 nM.
The matching figures for `O=S(=O)(c1cccc2ncccc12)N1CCC(CCN2CCN(c3cccc(C(F)(F)F)c3)CC2)CC1`: 40 nM, 149 nM, 56 nM, 640 nM and 530 nM.
As for `O=S(=O)(c1cncc2ccccc12)N1CCC(CCN2CCN(c3ccc(F)cc3)CC2)CC1`, the Ki was 975 nM in test [1]; 418 nM on D(2) dopamine receptor; 14 nM in test [2]; 1860 nM in test [3]; 156 nM in test [4].
Take `O=S(=O)(c1cccc2ncccc12)N1CCC(CCN2CCN(c3ccc(Cl)c(Cl)c3)CC2)CC1`: the Ki was 257 nM in test [1]; 121 nM at D(2) dopamine receptor; 52 nM in test [2]; 791 nM in test [3]; 336 nM in test [4].
For `O=S(=O)(c1cccc2ncccc12)N1CCC(CCN2CCN(c3ccccc3)CC2)CC1`, the Ki in test [1] was 749 nM; on D(2) dopamine receptor it was 1240 nM; in test [2], 209 nM; in test [3], 6710 nM; in test [4] it was 646 nM.
